Consider 18 molecules from ChEMBL document CHEMBL4431329, “Peripherally Selective Cannabinoid 1 Receptor (CB1R) Agonists for the Treatment of Neuropathic Pain” (J Med Chem, 2016).

Structures are written as SMILES. Activity calls are given as the source filed them. Some results are limits rather than exact numbers.

Data set [1] addresses T1, Cannabinoid receptor 1 (Homo sapiens, UniProt P21554). Description: Displacement of [3H]-CP55940 from human CB1 receptor. A digest of the protocol: (§1)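 Radioligand displacement used [3H]-CP55940 as tracer in heterologous competition binding. Unlabeled reference ligands defined nonspecific binding. Ki was calculated by Cheng–Prusoff.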
Data set [2] addresses Cannabinoid receptor 1 (Rattus norvegicus, UniProt P20272). As to the kind of experiment: Displacement of [3H]-CP55940 from rat CB1 receptor.
Data set [3] deals with T1, Cannabinoid receptor 1. As to the kind of experiment: Agonist activity at human CB1R expressed in CHO cells by Ca2+ flux assay. It is filed as functional, cell-based. A digest of the protocol:
(§2)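 CHO cells stably co-expressing human CB1 or CB2 with Gαq16 were seeded at 40000/well and grown 24 h at 37 °C. They were loaded 1 h at 37 °C with Fluo-4 AM (2 μM final) in HBSS/20 mM HEPES/1% BSA/probenecid. Agonist was added after ~17 s baseline, and fluorescence (ex 488/em 525) was read each 1 s for 60 s. Runs were done 3–6 times; mean ± SEM.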

Data set [4] can be described thus: Metabolic stability in Sprague-Dawley rat plasma assessed as compound remaining at 10 uM measured at 1 hr by LC/MS analysis. It is filed as ADME, cell-free. A digest of the protocol:
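Compound (10 μM final, from 1 mM ethanol stock) was incubated in male Sprague–Dawley rat plasma at 37 °C. Aliquots taken at 0, 30 and 60 min were extracted with 3 volumes methanol and centrifuged. Supernatants were analysed by LC/MS.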

The nature of data set [5]: Metabolic stability in Sprague-Dawley rat liver S9 fraction assessed as compound remaining at 10 uM measured at 1 hr by LC/MS analysis. It is filed as ADME, subcellular. Particulars: s9, 1 h. Put shortly:
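Compound (10 μM final, from 1 mM ethanol stock) was incubated at 37 °C in male Sprague–Dawley rat liver S9 (1 mg protein/mL). The mix held an NADPH-regenerating system (1 mM NADP, 5 mM glucose 6-phosphate, 1 U/mL G6PDH) in 50 mM KPO4 pH 7.4 with 3 mM MgCl2, preincubated 5 min. Samples at 0–120 min were methanol-extracted and analysed by LC/MS.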

Data set [6] can be described thus: Efflux ratio of permeability in MDCK cells expressing mdr1 at 10 uM by mass spectroscopic analysis. Format: ADME, cell-based, Canis lupus familiaris. Particulars: dog. Put shortly:
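MDCK-mdr1 monolayers were grown 4 days on Transwell filters in DMEM/F12 with 10% FBS. Compound (10 μM) was added apically in HBSS with 25 mM D-glucose, HEPES pH 7.4, and incubated 1 h at 37 °C. Apical and basal samples were quantified by LC-MS/MS (MRM). Values are the average of 2–3 measurements.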

Data set [7] addresses T2, Cannabinoid receptor 2 (Homo sapiens, UniProt P34972). As to the kind of experiment: Agonist activity at human CB2R expressed in CHO cells by Ca2+ flux assay. It is filed as functional, cell-based. A digest of the protocol: as §2
Data set [8] relates to Rattus norvegicus. Description: Antiallodynic activity in SNE-induced mechanical allodynia naive Sprague-Dawley rat model assessed as reversible […] in hindpaw ipsilateral withdrawal threshold at 0.3 mg/kg, ip preincubated for 3 hrs followed by SNE addition. It is filed as functional, organism-based. A digest of the protocol:
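Male Sprague–Dawley rats received unilateral sciatic nerve entrapment. Testing began 8 days post-surgery at 3-day intervals, dosed ip in DMSO/Cremophor EL/saline. Hindpaw withdrawal threshold (g) was read with a digital von Frey meter, 4 readings per paw at 30 s spacing, averaged. Reads were taken 1 h before and 3, 6, 24 and 48 h after dosing; n = 8; blinded; one-way RM ANOVA.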

In data set [9] the test system is Rattus norvegicus. As to the kind of experiment: Analgesic activity in naive Sprague-Dawley rat assessed as tail flick latency at 0.1 to 10 mg/kg administered through oral gavage up to 48 hrs by tail-flick assay. Format: functional, organism-based. A digest of the protocol:
(§3)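 Naïve male Sprague–Dawley rats were dosed ip (DMSO/Cremophor EL/saline) or by gavage (DMSO in 20% condensed milk). Radiant heat was aimed 3 cm from the tail tip and latency timed by photocell. Baseline was set to ~5–7 s with a 25 s cutoff. Testing ran 1 h pre-dose and up to 48 h after. Peak effect was taken minus vehicle; n = 6–8; blinded.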

Data set [10] in a line: Toxicity in naive Sprague-Dawley rat assessed as motor incoordination at 0.1 to 10 mg/kg administered through oral gavage after 2 to 48 hrs by rotarod test. As to conditions: in vivo. It is filed as organism-based. Put shortly:
(§4)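 Rats were trained 72 h earlier (3 sessions, 24 h apart) to stay ≥180 s on an accelerating rotarod (4–40 rev over 5 min). Time on rod was recorded to a 3 min cutoff, 1 h pre-dose and 2, 6, 24 and 48 h after ip or oral gavage dosing. Values are peak effect minus vehicle; n = 6–8; blinded.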

Data set [11] has as its target T2, Cannabinoid receptor 2. As to the kind of experiment: Displacement of [3H]-CP55940 from human CB2 receptor. A digest of the protocol:
as §1

Data set [12] can be described thus: Toxicity in naive Sprague-Dawley rat assessed as immobility at 0.1 to 10 mg/kg administered through oral gavage after 2 to 48 hrs by catalepsy ring test. It is filed as organism-based. Particulars: in vivo. A digest of the protocol: (§5)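 In the ring immobility test, forepaws were placed on a 12 cm horizontal ring with hindpaws just touching the bench. Time to move off was recorded, 100 s cutoff. Testing was pre-dose and 2, 6, 24 and 48 h after ip or oral gavage dosing. Values are peak effect minus vehicle; n = 6–8; blinded.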

Data set [13] can be described thus: Toxicity in naive Sprague-Dawley rat assessed as hypothermia at 0.1 to 10 mg/kg administered through oral gavage after 2 to 48 hrs by core temperature test. Format: organism-based. Particulars: in vivo. A digest of the protocol:
(§6)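 Naïve rats were acclimated to a restrainer (two 5-min sessions 20 min apart). Core temperature was taken before and 2, 6, 24 and 48 h after ip (DMSO/Cremophor EL/saline) or oral gavage (DMSO in 20% condensed milk) dosing. Dose-response points are mean peak effect minus vehicle; n = 6–8 rats; blinded.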

Data set [14] concerns Rattus norvegicus. Description: Analgesic activity in naive Sprague-Dawley rat assessed as increase in tail flick latency at 0.3 mg/kg, ip up to 48 hrs by tail-flick assay. It is filed as functional, organism-based. A digest of the protocol:
as §3

The test system of data set [15] is Rattus norvegicus. As to the kind of experiment: Analgesic activity in naive Sprague-Dawley rat assessed as tail flick latency at 0.01 mg/kg, ip up to 48 hrs by tail-flick assay. It is filed as functional, organism-based. A digest of the protocol: as §3
Data set [16] is described as follows: Toxicity in naive Sprague-Dawley rat assessed as motor incoordination at 0.01 mg/kg, ip after 2 to 48 hrs by rotarod test. Format: organism-based. Particulars: in vivo. A digest of the protocol:
as §4

Data set [17] can be described thus: Toxicity in naive Sprague-Dawley rat assessed as hypothermia at 0.01 mg/kg, ip after 2 to 48 hrs by core temperature test. Format: organism-based. As to conditions: in vivo. Put shortly:
as §6

Data set [18] in a line: Toxicity in naive Sprague-Dawley rat assessed as immobility at 0.01 mg/kg, ip by after 2 to 48 hrs by catalepsy ring test. Format: organism-based. Particulars: in vivo. A digest of the protocol: as §5

T2 sequence (P34972 whole entry): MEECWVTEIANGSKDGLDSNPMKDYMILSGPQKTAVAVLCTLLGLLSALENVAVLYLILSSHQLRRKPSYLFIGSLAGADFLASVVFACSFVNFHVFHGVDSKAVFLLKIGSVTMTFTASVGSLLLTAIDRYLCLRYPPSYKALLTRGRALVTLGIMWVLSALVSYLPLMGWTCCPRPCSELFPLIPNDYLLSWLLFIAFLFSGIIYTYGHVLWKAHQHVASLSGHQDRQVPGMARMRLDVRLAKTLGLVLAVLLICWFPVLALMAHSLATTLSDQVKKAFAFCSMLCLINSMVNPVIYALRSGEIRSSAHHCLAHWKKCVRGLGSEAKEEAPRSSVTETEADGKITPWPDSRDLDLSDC
T1 sequence (P21554 whole entry): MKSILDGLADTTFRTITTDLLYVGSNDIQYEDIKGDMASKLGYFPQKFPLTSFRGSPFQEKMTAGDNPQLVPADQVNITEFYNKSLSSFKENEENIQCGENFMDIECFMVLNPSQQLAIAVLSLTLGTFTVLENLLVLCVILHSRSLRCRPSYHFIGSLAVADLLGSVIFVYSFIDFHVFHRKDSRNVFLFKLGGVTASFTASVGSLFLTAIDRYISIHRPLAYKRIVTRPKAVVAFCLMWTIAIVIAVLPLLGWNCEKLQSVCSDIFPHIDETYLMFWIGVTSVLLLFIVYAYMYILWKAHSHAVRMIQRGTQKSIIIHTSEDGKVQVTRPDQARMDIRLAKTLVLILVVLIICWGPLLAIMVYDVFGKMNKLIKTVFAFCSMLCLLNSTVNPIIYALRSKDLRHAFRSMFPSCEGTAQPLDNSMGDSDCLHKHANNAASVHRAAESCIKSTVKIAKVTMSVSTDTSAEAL
Cannabinoid receptor 1 (Rattus norvegicus, UniProt P20272), sequence (P20272 whole entry): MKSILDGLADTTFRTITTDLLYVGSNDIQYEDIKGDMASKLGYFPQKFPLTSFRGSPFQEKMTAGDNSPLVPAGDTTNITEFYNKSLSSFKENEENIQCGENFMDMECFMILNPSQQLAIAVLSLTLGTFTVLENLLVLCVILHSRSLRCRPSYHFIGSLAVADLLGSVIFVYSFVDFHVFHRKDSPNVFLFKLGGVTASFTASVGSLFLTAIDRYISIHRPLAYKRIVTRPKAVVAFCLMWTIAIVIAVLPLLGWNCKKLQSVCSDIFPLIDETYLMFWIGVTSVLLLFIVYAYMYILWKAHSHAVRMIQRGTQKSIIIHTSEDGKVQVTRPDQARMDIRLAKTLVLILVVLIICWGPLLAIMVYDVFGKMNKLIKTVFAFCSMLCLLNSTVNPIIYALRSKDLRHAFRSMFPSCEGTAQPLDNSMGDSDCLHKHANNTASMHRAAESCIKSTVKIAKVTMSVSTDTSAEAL

With `CCCCCCC1=C/C(=C\c2cccc3ccccc23)c2ccccc21`, the affinity in data set [1] corresponds to a Ki of 436 nM.

On to `COc1ccc(C(=O)c2c(C)n(CCN3CCOCC3)c3ccccc23)cc1` [PRAVADOLINE], for which affinity in data set [2] was put at a Ki of 2510 nM.

`CCCCCn1cc(C(=O)c2cccc3ccccc23)c2cccc(F)c21`: in data set [3], the 50% effective concentration (EC50) came out at 104 nM and the maximal response (Emax) amounted to 79%. Besides, in data set [4], the Stability was 97%. Besides, in [5], the Stability was 50%.

The molecule `C[N+]1(CCn2cc(C(=O)c3cccc4ccccc34)c3ccccc32)CCOCC1` showed a Ki in data set [1] of more than 10000 nM.

In the case of `C1=C(CCN2CCOCC2)c2ccccc2/C1=C/c1cccc2ccccc12`, the values for the 50% effective concentration (EC50) in data set [3] and in [7] were 257 nM and 138 nM, respectively. Further, the values for the maximum response (Emax) in data set [3] and in data set [7] were 103% and 27%, respectively. For the same molecule, the Ratio in data set [6] was 0.001. The Stability in data set [4] turned out to be 98.5%; in [5] it was 22.5%. In data set [8], the outcome was Active.

`C1=C(CCN2CCOCC2)c2ccccc2/C1=C/c1ccco1` gave a Ki in [1] of more than 10000 nM.

`COc1ccc(/C=C2\C=C(CCN3CCOCC3)c3ccccc32)c2ccccc12`: the EC50 was 196 nM in [3] and 194 nM in data set [7]. For the same molecule, the maximal effect (Emax) in data set [3] came to 114%; in data set [7] it was 52%. In addition, the outcome in data set [9], in data set [8] and in data set [14] was Active. Further, the Activity result in data set [10], in [12] and in [13] was “Non-Toxic” in each case. The Stability in [4] is 100%; in data set [5], 43%. This molecule came in with an inhibition constant (Ki) in data set [11] of 4.07 nM.

Consider `COc1ccc(C(=O)c2c(C)n(CC[N+]3(C)CCOCC3)c3ccccc23)cc1`, for which the inhibition constant Ki in data set [1] is more than 10000 nM.

On to `CCc1ccc(/C=C2\C=C(CCN3CCOCC3)c3ccccc32)c2ccccc12`, for which the EC50 in [3] worked out at 141 nM; in [7] it was 163 nM. In addition, the maximum response (Emax) in [3] amounted to 121%; in data set [7], 59%. Moreover, the result in data set [9] and in data set [14] was Active. Besides, the Activity entry in data set [10], in data set [12] and in data set [13] was “Non-Toxic” throughout.

`C1=C(CCN2CCOCC2)c2ccccc2/C1=C/c1ccc2c3c(cccc13)CC2`: in data set [6], the Ratio is 0.0014. In data set [7], the EC50 was 594 nM and the Emax turned out to be 20%.

`CCCCCn1cc(C(=O)c2cccc3ccccc23)c2c(F)cccc21`: the Stability is 69% in [4] and 5% in data set [5].

Consider `CCCCCCC(C)(C)c1cc(O)c2c(c1)OC(C)(C)[C@@H]1CC=C(CO)C[C@@H]21`, for which the outcome in data set [15], in [9] and in data set [14] was Active. Besides, the Activity result in [16], in [17] and in data set [18] was “Toxic” in each case.

For `CCCCCn1cc(C(=O)c2cccc3ccccc23)c2cc(F)ccc21`, the values for the Stability in [4] and in data set [5] were 99% and 13%, respectively.

`O=C(O)CCCn1cc(C(=O)c2cccc3ccccc23)c2ccccc21` registered an inhibition constant Ki in data set [1] of more than 10000 nM.

With `CCCCCCC1=C/C(=C\c2ccccc2)c2ccccc21`, the Ki in data set [1] worked out at 4410 nM.

`CCCCCn1cc(C(=O)c2ccc(C(=O)O)c3ccccc23)c2ccccc21` registered an inhibition constant (Ki) in [1] of more than 10000 nM.

Consider `O=C(O)CCCCn1cc(C(=O)c2cccc3ccccc23)c2ccccc21`, for which the Ki in data set [1] was more than 10000 nM.

For the molecule `CCCCCn1cc(C(=O)c2cccc3ccccc23)c2ccc(F)cc21`, the Stability in data set [4] worked out at 80%; in data set [5] it was 30%.
